# From ChEMBL document CHEMBL1142961, “Novel selective inhibitors of the zinc plasmodial aminopeptidase PfA-M1 as potential antimalarial agents” (J Med Chem, 2007)
# pIC50: −log10 of the molar value.
# Assays:
# [1] = target: T1, Aminopeptidase N (Plasmodium falciparum FcB1/Columbia, UniProt O96935); assay: Inhibition of Plasmodium falciparum FcB1 M1 aminopeptidase
# T1 sequence (O96935 whole entry): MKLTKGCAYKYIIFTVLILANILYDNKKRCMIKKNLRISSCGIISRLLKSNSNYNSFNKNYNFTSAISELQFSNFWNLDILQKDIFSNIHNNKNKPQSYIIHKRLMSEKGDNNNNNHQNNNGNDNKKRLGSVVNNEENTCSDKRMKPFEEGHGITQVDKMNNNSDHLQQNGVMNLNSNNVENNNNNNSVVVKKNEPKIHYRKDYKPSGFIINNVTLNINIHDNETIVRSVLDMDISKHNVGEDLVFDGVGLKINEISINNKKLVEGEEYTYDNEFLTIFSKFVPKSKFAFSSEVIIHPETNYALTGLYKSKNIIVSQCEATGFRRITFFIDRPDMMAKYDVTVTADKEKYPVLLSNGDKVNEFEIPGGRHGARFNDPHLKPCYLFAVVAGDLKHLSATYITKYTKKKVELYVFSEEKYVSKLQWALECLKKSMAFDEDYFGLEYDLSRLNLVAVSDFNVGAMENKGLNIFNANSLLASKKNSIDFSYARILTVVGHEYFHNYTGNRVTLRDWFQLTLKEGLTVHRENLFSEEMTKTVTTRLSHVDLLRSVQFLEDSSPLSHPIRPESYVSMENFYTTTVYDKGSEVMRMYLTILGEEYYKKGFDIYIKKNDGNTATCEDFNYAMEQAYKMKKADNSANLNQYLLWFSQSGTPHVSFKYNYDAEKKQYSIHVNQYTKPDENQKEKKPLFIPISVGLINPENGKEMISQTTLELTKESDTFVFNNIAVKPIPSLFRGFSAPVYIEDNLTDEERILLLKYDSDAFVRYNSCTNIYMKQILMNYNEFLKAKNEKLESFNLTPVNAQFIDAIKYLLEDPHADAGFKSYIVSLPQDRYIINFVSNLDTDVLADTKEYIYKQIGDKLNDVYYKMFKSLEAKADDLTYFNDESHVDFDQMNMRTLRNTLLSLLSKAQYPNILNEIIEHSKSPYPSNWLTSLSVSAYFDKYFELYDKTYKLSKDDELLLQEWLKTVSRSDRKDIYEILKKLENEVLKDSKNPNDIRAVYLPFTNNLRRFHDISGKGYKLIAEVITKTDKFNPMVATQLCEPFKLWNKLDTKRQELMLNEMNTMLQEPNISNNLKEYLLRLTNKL
# In short: (§1)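 Native enzyme purified from P. falciparum FcB1, diluted 10-fold in 25 mM Tris-HCl pH 7.4. Preincubated with inhibitor for 10 min at room temperature, then Leu-pNA substrate added (0.3 mM stock, Km 0.099 mM). Kinetics followed at 405 nm at room temperature. Initial velocities normalized to a no-inhibitor control. Single-point screen at 10 µM; IC50 from velocity versus inhibitor concentration curves. Bestatin used as reference.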
# [2] = target: T2, Aminopeptidase N (Plasmodium falciparum FcB1/Columbia) (UniProt O96935); assay: Inhibition of Plasmodium falciparum FcB1 M1 aminopeptidase at 10 uM; in short: as §1
# T2 sequence (whole entry): T1 sequence (O96935 whole entry)
# [3] = target: T3, Aminopeptidase N (Sus scrofa) (UniProt P15145); assay: Inhibition of pig kidney microsomal APN at 10 uM
# T3 sequence (whole entry): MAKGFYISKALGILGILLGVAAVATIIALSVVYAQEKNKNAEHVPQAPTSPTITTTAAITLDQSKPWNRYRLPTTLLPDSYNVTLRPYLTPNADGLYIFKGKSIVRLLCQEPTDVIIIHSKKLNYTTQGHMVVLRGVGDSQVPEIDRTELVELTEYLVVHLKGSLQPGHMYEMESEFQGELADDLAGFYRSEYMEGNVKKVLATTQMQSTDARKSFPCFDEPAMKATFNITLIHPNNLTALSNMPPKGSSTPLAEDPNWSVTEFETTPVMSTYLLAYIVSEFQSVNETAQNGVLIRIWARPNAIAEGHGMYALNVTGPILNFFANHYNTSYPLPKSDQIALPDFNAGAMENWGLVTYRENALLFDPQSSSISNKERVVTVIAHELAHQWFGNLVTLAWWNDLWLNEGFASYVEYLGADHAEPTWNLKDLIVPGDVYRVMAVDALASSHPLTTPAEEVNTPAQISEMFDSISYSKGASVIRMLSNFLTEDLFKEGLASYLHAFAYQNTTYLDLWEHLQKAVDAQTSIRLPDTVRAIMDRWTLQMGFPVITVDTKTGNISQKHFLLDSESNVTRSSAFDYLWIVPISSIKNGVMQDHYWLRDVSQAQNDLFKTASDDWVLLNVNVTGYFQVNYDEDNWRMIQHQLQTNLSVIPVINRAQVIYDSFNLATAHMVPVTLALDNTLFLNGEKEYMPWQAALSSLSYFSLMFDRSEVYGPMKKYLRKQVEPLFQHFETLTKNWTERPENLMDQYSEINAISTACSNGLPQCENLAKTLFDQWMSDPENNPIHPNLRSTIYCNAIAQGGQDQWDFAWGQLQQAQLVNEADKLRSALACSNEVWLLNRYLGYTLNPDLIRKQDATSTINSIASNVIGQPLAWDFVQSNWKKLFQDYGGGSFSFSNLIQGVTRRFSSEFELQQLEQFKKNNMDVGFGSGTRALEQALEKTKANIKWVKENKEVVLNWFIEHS
# In short: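 Porcine kidney microsomal APN (ammonium sulfate suspension) diluted 600-fold in 25 mM Tris-HCl pH 7.4. Preincubated with inhibitor for 10 min at room temperature, then Leu-pNA added (0.3 mM stock). Hydrolysis followed at 405 nm at room temperature. Rates normalized to a no-inhibitor control. Single point at 10 µM; IC50 from concentration-velocity curves. Bestatin used as reference.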
pIC50 [1],inhibition [2],inhibition [3],SMILES
5.94,87%,92%,CC(C)CC(C(=O)NO)C(=O)NCCCCc1ccccc1 (stereo not drawn)
6.02,100%,84%,O=C(NO)C(Cc1cccc(Oc2ccccc2)c1)C(=O)N1CCc2ccccc2C1 (stereo not drawn)
6.65,96%,84%,O=C(NO)C(Cc1cccc(Oc2ccccc2)c1)C(=O)NCCCCc1ccccc1 (stereo not drawn)
7.35,88%,96%,CC(C)CC(C(=O)NO)C(=O)NCc1cccc(Oc2ccccc2)c1 (stereo not drawn)
5.75,75%,21%,O=C(NO)C(Cc1ccccc1)C(=O)N1CCN(Cc2ccccc2)CC1 (stereo not drawn)
5.93,71%,90%,O=C(NO)C(Cc1ccccc1)C(=O)NCc1cccc(-c2ccccc2)c1 (stereo not drawn)
6.90,94%,84%,O=C(NO)C(Cc1ccccc1)C(=O)NCCCc1ccccc1 (stereo not drawn)
6.39,100%,68%,CC(C)CC(C(=O)NO)C(=O)N1CCC(Cc2ccccc2)CC1 (stereo not drawn)
6.04,90%,99%,CC(C)CC(C(=O)NO)C(=O)NCc1ccc(Cl)cc1 (stereo not drawn)
6.90,94%,69%,O=C(NO)C(Cc1ccccc1)C(=O)NCc1ccccc1 (stereo not drawn)
6.05,74%,105%,CC(C)CC(C(=O)NO)C(=O)NCCc1ccccc1 (stereo not drawn)
5.71,26%,61%,O=C(NO)C(Cc1ccccc1)C(=O)NC1Cc2ccccc2C1 (stereo not drawn)
6.28,93%,89%,O=C(NO)C(Cc1cccc(Oc2ccccc2)c1)C(=O)NCCCc1ccccc1 (stereo not drawn)
6.61,97%,65%,O=C(NO)C(Cc1cccc(Oc2ccccc2)c1)C(=O)N1CCC(Cc2ccccc2)CC1 (stereo not drawn)
6.00,82%,70%,O=C(NO)C(Cc1ccccc1)C(=O)NCCc1ccccc1 (stereo not drawn)
6.64,102%,84%,O=C(NO)C(Cc1cccc(Oc2ccccc2)c1)C(=O)NCc1ccc(C(F)(F)F)cc1 (stereo not drawn)

pIC50 [1],inhibition [2],inhibition [3],SMILES
6.69,92%,34%,O=C(NO)C(Cc1ccccc1)C(=O)N1CCC(Cc2ccccc2)CC1 (stereo not drawn)
6.97,,,O=C(NO)C(Cc1ccccc1)C(=O)NCc1cccc2ccccc12 (stereo not drawn)
,98%,88%,O=C(NO)C(Cc1cccc(Oc2ccccc2)c1)C(=O)NCCc1ccccc1 (stereo not drawn)
5.27,,,O=C(NO)C(Cc1ccccc1)C(=O)NCC(c1ccccc1)c1ccccc1 (stereo not drawn)
,-3%,23%,NC(C(=O)NO)C(=O)N1CCN(Cc2ccc3c(c2)OCO3)CC1 (stereo not drawn)
,-8%,25%,NC(C(=O)NO)C(=O)NCCc1ccccc1 (stereo not drawn)
,38%,67%,O=C(NO)C(Cc1cccc(Oc2ccccc2)c1)C(=O)N(CCc1ccccc1)Cc1ccccc1 (stereo not drawn)
,-2%,12%,O=C(CC(=O)NC1Cc2ccccc2C1)NO
,21%,14%,O=C(CC(=O)N1CCN(C(c2ccccc2)c2ccccc2)CC1)NO
,3%,18%,CN(CCCNC(=O)C(N)C(=O)NO)c1ccccc1 (stereo not drawn)
,4%,34%,NC(C(=O)NO)C(=O)N(CCc1ccccc1)Cc1ccccc1 (stereo not drawn)
6.96,,,CC(C)CC(C(=O)NO)C(=O)NC1CCCc2ccccc21 (stereo not drawn)
,10%,13%,O=C(CC(=O)NCc1ccc(Cl)cc1)NO
,29%,47%,O=C(NO)C(Cc1ccccc1)C(=O)NCCc1ccccn1 (stereo not drawn)
,86%,89%,CN(Cc1ccccc1)C(=O)C(Cc1cccc(Oc2ccccc2)c1)C(=O)NO (stereo not drawn)
,53%,29%,O=C(NO)C(Cc1ccccc1)C(=O)N1CCN(Cc2ccc3c(c2)OCO3)CC1 (stereo not drawn)
